Screens from PubChem.
This is a sample that favours compounds with a hit; in the whole collection about 2.6% have one here.
HCV core dimer: inhibitors of HCV core protein dimerization, primary screen, biochemical, TR-FRET, high-throughput; TR-FRET GST/Flag-core106 dimerization, 1536-well; inhibition, % at 5 µM; 300,000 tested, 0.33% active; AID 1899, 2009;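 active = inhibition above the mean of all tested compounds plus 3 SD, set per screening campaign, cut at about 45% in these data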
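System – GST-tagged and Flag-tagged HCV core protein residues 1-106 · Repeats – one well for each compound · Technique – TR-FRET 671 and 617 nm emission · Doses – one concentration, 5 µM, in 0.5% DMSO · Times – 4 h, 22.5 °C incubation · Also added – Eu donor and XL665 acceptor anti-tag antibodies · Measure – percent inhibition of core106 dimerization signal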
rCAG RNA binder: binders of r(CAG) RNA repeats, primary screen, biochemical, fluorescence; r(CAG) RNA repeat, TO-PRO-1 dye displacement fluorescence; AID 651821, 2012; 370,000 tested, 1.3% active; inhibition, % at 3 µM;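 active = inhibition above the plate cutoff, the mean of all test compounds on that plate plus 3 SD, cut at about 35% in these data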;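 also: 0% = DMSO alone and 100% = 100 µM mitoxantrone as full dye displacement; higher means more dye released from RNA so lower well fluorescence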
ABHD5-PLIN5 inh: ABHD5-PLIN5 interaction inhibitors, primary screen, cell lysate, split luciferase complementation, luminescence | Split G. princeps luciferase complementation, 4 h | inhibition, % at 4 µM | 360,000 tested, 0.78% active | AID 602281, 2012;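 active = inhibition above the mean inhibition across every tested compound plus 3 SD, cut at about 22% in these data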;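 also: 0% = DMSO only wells and the 100% control is not disclosed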
NadD inh: inhibitors of S. aureus NadD, primary screen, biochemical, colorimetric, uHTS. 360,000 tested, 0.78% active. purified NadD enzyme, colorimetric absorbance read-out. inhibition, % at 20 µM. Nicotinate-nucleotide adenylyltransferase NadD (Staphylococcus aureus N315); in the data active = inhibition above about 26%
* marks the source's active call; other numbers are inactive results; i = inactive; x = not tested or not shown; ! = repeats disagree.

SMILES	HCV core dimer	rCAG RNA binder	ABHD5-PLIN5 inh	NadD inh
N=c1c(C(=O)NCc2ccco2)cc2c(=O)n3ccccc3nc2n1C1CCCC1	11	4	23*	0
CCOC1=C2CN(S(=O)(=O)c3ccc(C)cc3)C(c3cccc(Cl)c3)CC2N(S(=O)(=O)c2ccc(C)cc2)C(c2ccncc2)C1 (centres undefined)	x	6	-5	x
COC(=O)[C@@]12CCCCC3=C1N(CCC3)C(=O)[C@H]2CC(=O)NCc1ccccc1	x	0	x	x
CCc1ccccc1SCc1noc(C(=O)NCC2CCCO2)c1C(=O)O (centres undefined)	-10	19	-1	2
COc1ccc(CNC(=O)[C@@H](Cc2ccccc2)NC(=O)[C@H]2O[C@@H](n3ccc(=O)[nH]c3=O)[C@H](O)[C@@H]2O)cc1	x	2	x	x
O=C1COc2ccc(C(=O)COC(=O)/C=C/c3ccc(Br)o3)cc2N1	84*	23	5	25
COC(=O)[C@@]12CCCCC3=C1N(CCC3)C(=O)[C@H]2CC(=O)N1CCCCC1	x	-2	x	x
CCOC(=O)[C@]12CCCC=C1N(Cc1ccc3c(c1)OCO3)C(=O)[C@H](CC(=O)N1CCOCC1)C2	x	-1	4	1
CC(C)C[C@@H]1COc2cc(N3CCSCC3)ccc2S(=O)(=O)N1C	x	5	x	x
O=c1ccc2c(-c3ccccc3)c3ccc(O)cc3oc-2c1	66*	i	10	9
O=C(CN1CCCN(S(=O)(=O)c2ccc(Br)s2)CC1)Nc1ccc(Cl)cc1	0	-4	50*	-1
CC(C(=O)Nc1ccc(C(=O)O)c(O)c1)N1C(=O)/C(=C\c2ccco2)SC1=S (centres undefined)	2	x	-3	9
COc1ccc(C2c3ccc4ccccc4c3Oc3ncn(CCCN(C)C)c(=N)c32)cc1 (centres undefined)	-12	8	22*	-4
Cc1[nH]n(-c2ccccc2)c(=O)c1/C=N/c1nn[nH]n1	-6	3	-19	1
CC(C)C[C@@H]1COc2cc(NCCCN3CCOCC3)ccc2S(=O)(=O)N1	x	-1	x	x
CCOC(=O)c1[nH]c2c(c1C)C(=O)CC(c1ccco1)C2 (centres undefined)	44	31	13	1
Cc1cn([C@H]2C[C@H](O)[C@@H](/C=C/C(=O)NCc3cccc4ccccc34)O2)c(=O)[nH]c1=O	x	4	-6	-1
O=C1NC(=S)N/C1=C/c1cccn1-c1ccc([N+](=O)[O-])cc1	59*	29	4	10
COc1cc(/C=C2/SC(=S)N(Cc3ccccc3)C2=O)ccc1OS(C)(=O)=O	-39	4	-6	1
O=C(O)c1cccc2cccc(-c3c4ccc(=O)c(O)c-4oc4c(O)c(O)ccc34)c12	x	92*	6	83*
CCc1nnc(NC(=O)c2csc3c2CCC(C)C3)s1 (centres undefined)	-1	x	x	x
COC(=O)[C@]12C[C@H](CC(=O)NCc3ccc(C)o3)C(=O)N(Cc3ccccc3)C1=C[C@H](C1CCCC1)O[C@@H]2C	x	5	x	x
Cc1ncc(CO)c2c1Oc1nc(-c3ccccc3F)nc(SCC(=O)N(C)c3ccccc3)c1C2	53*	x	0	21
CCc1nnc(NS(=O)(=O)c2ccc(NC(=O)CCC(=O)O)cc2)s1	-6	-2	4	4
CCSc1nnc(-c2ccccc2NC(=O)CC)c(=O)[nH]1	-2	-3	3	3
SMILES	HCV core dimer	rCAG RNA binder	ABHD5-PLIN5 inh	NadD inh
CCN(CC)C(=O)CC[C@H]1CC[C@]2(CCCN(C(=O)C3CCCC3)C2)O1	x	0	x	x
COC(=O)c1ccc2c(C3(c4c[nH]c5ccccc45)CCN(C(=O)OC(C)(C)C)CC3)c[nH]c2c1	x	17	x	x
CCCCn1nc(NS(=O)(=O)c2cccc3nonc23)c2cc3cccc(C)c3nc21	2	74*	2	8
Cc1nc(SCC(=O)c2ccccc2)c(C#N)c(-c2ccco2)c1C(=O)NCc1ccco1	11	13	38*	21
Cc1ccc(S(=O)(=O)NC2=C(N3CCN(c4ccccc4F)CC3)C(=O)c3ccccc3C2=O)cc1	23	12	-4	34*!
COc1ccccc1-n1c(SCC(=O)N2CCOCC2)nc(O)cc1=O	-16	7	-5	5
CN1CCC(N2CCN(C3CN(Cc4cn(Cc5cccc(C(F)(F)F)c5)nn4)S(=O)(=O)C3)CC2)CC1 (centres undefined)	x	2	7	3
O=C(N=Nc1c(O)[nH]c2ccc([N+](=O)[O-])cc12)c1cc(-c2ccccc2Cl)nc2ccccc12	47*	17	-2	19
N=C1/C(=C\c2ccc(-c3ccc(C(=O)O)cc3)o2)C(=O)N=C2SC=C(c3ccccc3)N12	x	18	-1	67*
CC1CCCC(C)N1S(=O)(=O)c1ccc(Cl)cc1 (centres undefined)	3	-3	-13	-1
COc1cc(C(=O)Nc2ccc(S(=O)(=O)Nc3cc(C)on3)cc2)cc(OC)c1OC	-5	10	-1	-1
COC(=O)[C@@]12CCCCC3=C1N(CCC3)C(=O)[C@H]2CC(=O)N1CCSCC1	x	3	x	x
CCCCCCCCNS(=O)(=O)CC1NCc2cc(OC)ccc21 (centres undefined)	x	3	x	x
CCCCC1=CC2=C(c3ccco3)C(=O)C(C)(OC(=O)c3ccc(OC)cc3)C(=O)C2=CN1Cc1ccc2c(c1)OCO2 (centres undefined)	55*	x	8	28
COc1cc(/C=C2\C(=O)N(c3ccccc3)N=C2C)ccc1Oc1ccc([N+](=O)[O-])cc1[N+](=O)[O-]	38	29	8	36*
CCN1/C(=C/c2ccc3cc(C)ccc3[n+]2C)Sc2ccc3sccc3c21	x	11	14	64*
O=C(Cc1coc2ccc3ccccc3c12)N1CCN(c2ncccn2)CC1	53*	5	3	7
O=C(O)c1ccc(NC(=O)c2cn(-c3ccccc3)nc2-c2ccccc2)cc1	6	24	-9	-2
O=C(COC(=O)C1CC(=O)N(Cc2ccco2)C1)c1ccc(OC(=O)c2ccco2)cc1 (centres undefined)	21	1	12	36*
Cn1c(O)c(N=NC(=O)c2cc(-c3cccs3)nc3ccccc23)c2ccccc21	34	4	1	45*
CCCc1nc2ccc(Cl)cn2c1Cc1ccccc1	x	4	3	6
CC(c1ccco1)N(C(=O)c1ccccc1NS(=O)(=O)c1ccc(Cl)c([N+](=O)[O-])c1)c1ccccn1 (centres undefined)	17	69*	5	11
COc1ccc(N=Nc2ccc(O)c3ncccc23)cc1	-1	6	2	40*
Cc1ccc2ccccc2c1C(O)c1ncc(-c2cccc(C(F)(F)F)c2)[nH]1 (centres undefined)	x	4	-6	10
COC(=O)C1=C(C)N(C)C(=NCc2cccc(C(F)(F)F)c2)NC1c1ccccc1C(F)(F)F (centres undefined)	x	6	x	x
